According to ChEMBL document CHEMBL4364284, “Design, Synthesis, and Efficacy Testing of Nitroethylene- and 7-Nitrobenzoxadiazol-Based Flavodoxin Inhibitors against Helicobacter pylori Drug-Resistant Clinical Strains and in Helicobacter pylori-Infected Mice” (J Med Chem, 2019):
Converted amounts (≈) assume the structure as drawn. The source made the active and inactive calls. The calls are words filed in the database; no cut-off is given here.

How the values were obtained:
[1] = Therapeutic index, ratio of MCC50 for human HeLa cells to MIC for inhibition of flavodoxin in Mnz-resistant Helicobacter pylori NCTC 11637 ATCC 43504 assessed as reduction in bacterial growth; format: toxicity; settings: read-out: TI
Method in brief: (§1)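 TI is MCC50/MIC. For MCC50, HeLa cells (30 000/well, DMEM with 10% FBS) were exposed to compound at 25–1000 μM final. Viability by XTT at 450/650 nm; MCC50 is the concentration giving 50% lysis from viability curves. Run twice in triplicate.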

[2] = biological target: T1, Flavodoxin (Helicobacter pylori (strain ATCC 700392 / 26695) (Campylobacter pylori)) (UniProt O25776); assay: Inhibition of flavodoxin in Helicobacter pylori ATCC 700392 26695 assessed as reduction in bacterial growth measured after 48 hrs by resazurin staining-based microdilution method; settings: Helicobacter pylori 26695
T1 sequence (whole entry): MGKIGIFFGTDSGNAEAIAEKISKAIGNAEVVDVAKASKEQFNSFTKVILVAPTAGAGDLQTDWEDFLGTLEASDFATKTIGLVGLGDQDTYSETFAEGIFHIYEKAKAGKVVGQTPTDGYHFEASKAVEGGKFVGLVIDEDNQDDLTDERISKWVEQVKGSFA
Method in brief: (§2)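 Broth microdilution in brain heart infusion with 4% FBS. Inoculum diluted to OD600 0.01. Two-fold dilutions from a DMSO stock cover 64–0.031 μg/mL, with DMSO ≤1% v/v. Incubated 48 h at 37 °C under microaerophilic conditions. MIC is the lowest concentration giving complete growth inhibition, read by resazurin colour change and confirmed by spotting on blood agar. Run twice in triplicate.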

[3] = Therapeutic index, ratio of MCC50 for human HeLa cells to MIC for inhibition of flavodoxin in clarithromycin/metronidazole-resistant Helicobacter pylori isolate 6 assessed as reduction in bacterial growth; format: toxicity; settings: read-out: TI; method in brief: as §1
Helicobacter pylori [4] = assay: Antibacterial activity against Helicobacter pylori SS1 infected in NMRI mouse assessed as bacterial eradication at 20 mg/100g, po administered daily via gavage for 8 days starting from 1 week post-infection and measured 8 days post-last dose; format: functional, organism-based
Method in brief: (§3)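 Female 6-week-old SPF NMRI mice, 7 per condition, infected orogastrically on days 1 and 3 with 100 μL Hp SS1 (5 × 10^8 CFU/mL). From day 8, compound given daily by oral gavage for 8 days in 100 μL of 5–10% DMSO/95–90% olive oil. Sacrificed day 24; stomach homogenate CFU/g counted after 5 days microaerophilic culture at 37 °C. Infected vehicle-treated controls; Mann-Whitney U and unpaired t tests, p ≤ 0.05.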

[5] = Therapeutic index, ratio of MCC50 for human HeLa cells to MIC for inhibition of flavodoxin in metronidazole-resistant Helicobacter pylori isolate 2 assessed as reduction in bacterial growth; format: toxicity; settings: read-out: TI; method in brief: as §1
[6] = Therapeutic index, ratio of MCC50 for human HeLa cells to MIC for inhibition of flavodoxin in rifampicin-resistant Helicobacter pylori isolate 5 assessed as reduction in bacterial growth; format: toxicity; settings: read-out: TI; method in brief: as §1
Staphylococcus aureus = assay: Effect on growth of Staphylococcus aureus ATCC 1228 after 48 hrs by resazurin-dye based microdilution assay; format: organism-based
[7] = Cytotoxicity against human HeLa cells assessed as reduction in cell viability by XTT assay; format: cell-based; settings: read-out: MCC50
Method in brief: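 HeLa cells grown in DMEM with 10% FBS, penicillin and streptomycin at 37 °C, 5% CO2; 30 000 cells/well. XTT viability read at 450 and 650 nm. MCC50 (50% lysis) came from viability-versus-concentration curves. Two experiments, each in triplicate.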

[8] = Therapeutic index, ratio of MCC50 for human HeLa cells to MIC for inhibition of flavodoxin in Helicobacter pylori SS1 assessed as reduction in bacterial growth; format: toxicity; settings: HeLa cells versus Helicobacter pylori SS1, read-out: TI; method in brief: as §1
[9] = biological target: T1, Flavodoxin (Helicobacter pylori (strain ATCC 700392 / 26695) (Campylobacter pylori)); assay: Inhibition of flavodoxin in Helicobacter pylori SS1 assessed as reduction in bacterial growth measured after 48 hrs by resazurin staining-based microdilution method; method in brief: as §2
[10] = biological target: T1, Flavodoxin (Helicobacter pylori (strain ATCC 700392 / 26695) (Campylobacter pylori)); assay: Inhibition of flavodoxin in Mnz-resistant Helicobacter pylori NCTC 11637 ATCC 43504 assessed as reduction in bacterial growth measured after 48 hrs by resazurin staining-based microdilution method; settings: Helicobacter pylori NCTC 11637 = CCUG 17874 = ATCC 43504; method in brief: as §2
Escherichia coli = assay: Effect on growth of Escherichia coli DH5[alpha] after 48 hrs by resazurin-dye based microdilution assay; format: organism-based
[11] = biological target: T1, Flavodoxin (Helicobacter pylori (strain ATCC 700392 / 26695) (Campylobacter pylori)); assay: Binding affinity to Helicobacter pylori flavodoxin by isothermal titration calorimetric method
[12] = Toxicity in NMRI mouse assessed as change in body weight at 10 to 20 mg/100g, po administered daily via gavage for 8 days; format: organism-based; settings: in vivo, 192 h
[13] = Therapeutic index, ratio of MCC50 for human HeLa cells to MIC for inhibition of flavodoxin in metronidazole-resistant Helicobacter pylori isolate 1 assessed as reduction in bacterial growth; format: toxicity; settings: read-out: TI; method in brief: as §1
[14] = Toxicity in NMRI mouse infected with Helicobacter pylori SS1 assessed as change in body weight at 10 to 20 mg/100g, po administered daily via gavage for 8 days starting from 1 week post-infection; format: organism-based; settings: in vivo
Method in brief: (§4)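 Female 6-week-old SPF NMRI mice infected orogastrically with Hp SS1 on days 1 and 3. Compound in 5–10% DMSO/olive oil (100 μL) given by daily oral gavage for 8 days from day 8. Body weight and appetite were monitored during treatment; infected controls received vehicle alone.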

[15] = biological target: T1, Flavodoxin (Helicobacter pylori (strain ATCC 700392 / 26695) (Campylobacter pylori)); assay: Binding affinity to Helicobacter pylori flavodoxin by thermal upshift assay
[16] = Therapeutic index, ratio of MCC50 for human HeLa cells to MIC for inhibition of flavodoxin in clarithromycin/metronidazole-resistant Helicobacter pylori isolate 4 assessed as reduction in bacterial growth; format: toxicity; settings: read-out: TI; method in brief: as §1
[17] = Therapeutic index, ratio of MCC50 for human HeLa cells to MIC for inhibition of flavodoxin in Helicobacter pylori ATCC 700392 26695 assessed as reduction in bacterial growth; format: toxicity; settings: HeLa cells versus Helicobacter pylori ATCC 700392 26695, read-out: TI; method in brief: as §1
[18] = Toxicity in NMRI mouse infected with Helicobacter pylori SS1 assessed as change in appetite at 10 to 20 mg/100g, po administered daily via gavage for 8 days starting from 1 week post-infection; format: organism-based; settings: in vivo; method in brief: as §4
[19] = Therapeutic index, ratio of MCC50 for human HeLa cells to MIC for inhibition of flavodoxin in metronidazole-resistant Helicobacter pylori isolate 3 assessed as reduction in bacterial growth; format: toxicity; settings: read-out: TI; method in brief: as §1
[20] = biological target: T1, Flavodoxin (Helicobacter pylori (strain ATCC 700392 / 26695) (Campylobacter pylori)); assay: Inhibition of flavodoxin in metronidazole-resistant Helicobacter pylori isolate 1 assessed as reduction in bacterial growth measured after 48 hrs by resazurin staining-based microdilution method
Method in brief: (§5)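 Clinical isolates from gastric biopsies of patients who failed ≥2 therapies; resistance classified by EUCAST breakpoints. […] Read by resazurin colour change as the lowest concentration giving complete growth inhibition.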

[21] = biological target: T1, Flavodoxin (Helicobacter pylori (strain ATCC 700392 / 26695) (Campylobacter pylori)); assay: Inhibition of flavodoxin in rifampicin-resistant Helicobacter pylori isolate 5 assessed as reduction in bacterial growth measured after 48 hrs by resazurin staining-based microdilution method; method in brief: as §5
[22] = biological target: T1, Flavodoxin (Helicobacter pylori (strain ATCC 700392 / 26695) (Campylobacter pylori)); assay: Inhibition of flavodoxin in clarithromycin/metronidazole-resistant Helicobacter pylori isolate 4 assessed as reduction in bacterial growth measured after 48 hrs by resazurin staining-based microdilution method; method in brief: as §5
[23] = biological target: T1, Flavodoxin (Helicobacter pylori (strain ATCC 700392 / 26695) (Campylobacter pylori)); assay: Inhibition of flavodoxin in clarithromycin/metronidazole-resistant Helicobacter pylori isolate 6 assessed as reduction in bacterial growth measured after 48 hrs by resazurin staining-based microdilution method
[24] = biological target: T1, Flavodoxin (Helicobacter pylori (strain ATCC 700392 / 26695) (Campylobacter pylori)); assay: Inhibition of flavodoxin in metronidazole-resistant Helicobacter pylori isolate 2 assessed as reduction in bacterial growth measured after 48 hrs by resazurin staining-based microdilution method; method in brief: as §5
Helicobacter pylori [25] = assay: Antibacterial activity against Helicobacter pylori SS1 infected in NMRI mouse assessed as reduction in gastric colonization at 20 mg/100g, po administered daily via gavage for 8 days starting from 1 week post-infection and measured 8 days post-last dose; format: functional, organism-based; method in brief: as §3
Helicobacter pylori [26] = assay: Antibacterial activity against Helicobacter pylori SS1 infected in NMRI mouse assessed as reduction in gastric colonization at 10 mg/100g, po administered daily via gavage for 8 days starting from 1 week post-infection and measured 8 days post-last dose; format: functional, organism-based
Method in brief: (§6)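 Female 6-week-old SPF NMRI mice, seven per condition, infected orogastrically on days 1 and 3 with 100 μL Hp SS1 (5 × 10^8 CFU/mL). From day 8, 100 μL compound in 5–10% DMSO/95–90% olive oil by daily oral gavage for 8 days. Infected controls got vehicle. Killed day 24; stomach homogenates plated 5 days at 37 °C microaerophilic; CFU/g tissue versus control. Mann-Whitney U and unpaired t tests, p ≤ 0.05.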

Helicobacter pylori [27] = assay: Antibacterial activity against Helicobacter pylori SS1 infected in NMRI mouse assessed as bacterial eradication at 10 mg/100g, po administered daily via gavage for 8 days starting from 1 week post-infection and measured 8 days post-last dose; format: functional, organism-based; method in brief: as §6

Row | Compound | selectivity ratio [1] | MIC [2] | selectivity ratio [3] | Activity (Helicobacter pylori [4]) | selectivity ratio [5] | selectivity ratio [6] | Activity (Staphylococcus aureus) | CC50 [7] | selectivity ratio [8] | MIC [9] | MIC [10] | Activity (Escherichia coli) | Activity [11] | Activity [12] | selectivity ratio [13] | Activity [14] | Activity [15] | selectivity ratio [16] | selectivity ratio [17] | Activity [18] | also measured
1 | O=[N+]([O-])CCc1cc(C(F)(F)F)cc(C(F)(F)F)c1 | > 18 | 56 µM (≈ 16.1 µg/mL) | 9 | Active | 9 | 9 | Non-Toxic | > 1000 µM | > 4.5 | 223 µM (≈ 64 µg/mL) | 56 µM (≈ 16.1 µg/mL) | Non-Toxic | Active | Non-Toxic | 9 | Non-Toxic | Active | 9 | > 18 | Non-Toxic | selectivity ratio [19]: 9
2 | COc1ccc(CSc2cc(Cl)c(N)c3nonc23)cc1 | > 85 | 5.9 µM (≈ 1.9 µg/mL) | 322 |  | 322 | 40 | Non-Toxic | > 1000 µM | > 170 | 5.9 µM (≈ 1.9 µg/mL) | 11.8 µM (≈ 3.8 µg/mL) | Non-Toxic | Active | Non-Toxic | 161 | Non-Toxic | Active | 80 | > 170 | Non-Toxic | inhibition [20]: Active; inhibition [21]: Active; inhibition [22]: Active; inhibition [23]: Active; inhibition [24]: Active; selectivity ratio [19]: 10
3 | NCCc1cc(C(F)(F)F)cc(C(F)(F)F)c1 | > 16 | 31 µM (≈ 7.97 µg/mL) |  | Active |  |  | Non-Toxic | > 500 µM |  | > 249 µM | 31 µM (≈ 7.97 µg/mL) | Non-Toxic | Active | Non-Toxic |  | Non-Toxic | Active |  | > 16 | Non-Toxic | Activity (Helicobacter pylori [25]): Active
4 | O/N=C1\Cc2cc(Cl)cc(Cl)c2OC1c1ccc(F)cc1 (configuration not stated) | 19 | 6.1 µM (≈ 1.99 µg/mL) |  |  |  |  | Non-Toxic | 117 µM | 10 | 12 µM (≈ 3.91 µg/mL) | 6.1 µM (≈ 1.99 µg/mL) | Non-Toxic | Active | Non-Toxic |  | Non-Toxic | Active |  | 19 | Non-Toxic | Activity (Helicobacter pylori [26]): Active; Activity (Helicobacter pylori [27]): inactive
